From ChEMBL document CHEMBL1129596, “Synthesis, biological activity, and molecular modeling of selective 5-HT(2C/2B) receptor antagonists” (J Med Chem, 1996)

Assays:
[1] = biological target: T1, 5-hydroxytryptamine receptor 2C (Rattus norvegicus, UniProt P08909); experiment: Displacement of [3H]mesulergine from rat 5-HT2C receptor expressed in HEK293
T1 sequence (P08909 whole entry): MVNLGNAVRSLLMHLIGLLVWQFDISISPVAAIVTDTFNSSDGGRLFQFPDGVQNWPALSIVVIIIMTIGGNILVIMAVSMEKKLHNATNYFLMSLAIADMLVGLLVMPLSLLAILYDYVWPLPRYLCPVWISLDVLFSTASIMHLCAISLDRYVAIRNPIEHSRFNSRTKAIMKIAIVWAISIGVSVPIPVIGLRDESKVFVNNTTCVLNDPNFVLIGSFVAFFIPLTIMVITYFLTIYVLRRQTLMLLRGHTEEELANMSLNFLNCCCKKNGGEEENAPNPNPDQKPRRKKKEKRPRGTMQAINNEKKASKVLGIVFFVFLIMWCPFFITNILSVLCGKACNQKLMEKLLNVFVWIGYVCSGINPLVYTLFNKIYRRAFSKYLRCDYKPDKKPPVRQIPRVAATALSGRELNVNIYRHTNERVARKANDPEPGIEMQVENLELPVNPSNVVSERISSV
Summary of the method: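 Binding to cloned rat 5-HT2C receptors expressed in HEK 293 cells, with [3H]mesulergine as radioligand. Each value is the mean of at least two determinations, each lying within 0.2 log unit of the mean.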

[2] = biological target: 5-hydroxytryptamine receptor 2A (Rattus norvegicus, UniProt P14842); experiment: Displacement of [3H]ketanserin from 5-HT2A receptor of rat frontal cortex; format: tissue-based
Summary of the method: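 Radioligand binding in rat frontal cortex membranes with [3H]ketanserin as the labelled ligand. Values are the mean of at least two determinations, each within 0.2 log unit of the mean.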

[3] = biological target: 5-hydroxytryptamine receptor 2B (Rattus norvegicus, UniProt P30994); experiment: Inhibition of 5-HT binding to 5-HT2B receptor of Rat stomach fundus; format: tissue-based; conditions: read-out: pA2 (converted)
Summary of the method: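 Functional rather than binding assay: inhibition of 5-HT-induced contractions of isolated rat stomach fundus. Values are the mean of at least two determinations, each within 0.2 log unit of the mean.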

[4] = biological target: Serotonin receptor 2a and 2c (5HT2A and 5HT2C) (Rattus norvegicus) (UniProt P08909+P14842); experiment: Relative affinity for 5-hydroxytryptamine 2C over 5-hydroxytryptamine 2A receptors; format: protein assay
Serotonin receptor 2a and 2c (5HT2A and 5HT2C) (Rattus norvegicus), sequence (P14842 whole entry, looked up, one chain of several): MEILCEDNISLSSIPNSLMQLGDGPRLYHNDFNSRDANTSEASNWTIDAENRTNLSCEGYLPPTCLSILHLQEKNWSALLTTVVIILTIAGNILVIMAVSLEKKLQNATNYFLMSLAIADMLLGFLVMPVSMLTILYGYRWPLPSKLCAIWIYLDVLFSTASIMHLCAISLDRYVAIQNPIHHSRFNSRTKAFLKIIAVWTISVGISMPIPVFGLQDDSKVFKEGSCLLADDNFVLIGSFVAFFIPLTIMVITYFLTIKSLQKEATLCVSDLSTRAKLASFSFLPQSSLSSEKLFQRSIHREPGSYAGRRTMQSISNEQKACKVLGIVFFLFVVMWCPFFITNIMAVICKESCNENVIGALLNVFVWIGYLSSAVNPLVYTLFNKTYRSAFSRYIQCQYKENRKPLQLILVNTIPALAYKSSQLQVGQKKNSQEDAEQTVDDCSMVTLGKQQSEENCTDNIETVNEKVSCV

5-hydroxytryptamine receptor 2B, sequence (P30994 whole entry): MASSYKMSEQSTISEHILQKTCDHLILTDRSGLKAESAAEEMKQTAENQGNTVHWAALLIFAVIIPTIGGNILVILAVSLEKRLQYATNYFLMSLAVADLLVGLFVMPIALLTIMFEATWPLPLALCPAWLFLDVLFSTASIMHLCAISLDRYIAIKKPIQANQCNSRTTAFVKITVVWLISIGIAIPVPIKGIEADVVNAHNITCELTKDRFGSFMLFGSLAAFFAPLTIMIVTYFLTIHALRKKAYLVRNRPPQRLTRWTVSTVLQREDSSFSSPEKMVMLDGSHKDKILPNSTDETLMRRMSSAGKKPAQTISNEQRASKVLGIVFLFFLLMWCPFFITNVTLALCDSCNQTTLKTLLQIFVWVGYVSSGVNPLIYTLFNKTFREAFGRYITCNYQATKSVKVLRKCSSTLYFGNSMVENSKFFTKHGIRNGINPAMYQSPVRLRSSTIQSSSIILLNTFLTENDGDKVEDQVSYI
5-hydroxytryptamine receptor 2A, sequence (P14842 whole entry): as the sequence (P14842 whole entry, looked up, one chain of several) above

| SMILES | Ki [1] [nM] | Ki [2] [nM] | Kb [3] [nM] | Selectivity ratio [4] |
| --- | --- | --- | --- | --- |
| Cn1ccc2cc3c(cc21)N(C(=O)Nc1cccnc1)CC3 | 1260 | – | – | – |
| O=C(Nc1cccnc1)N1CCc2cc3c(ccn3Cc3ccccc3)cc21 | 50.1 | > 6310 | 200 | > 130 |
| O=C(Nc1cccnc1)N1CCc2cc3[nH]ccc3cc21 | 126 | 1580 | 31.6 | 13 |
| CN1CCc2cc3c(cc21)CCN3C(=O)Nc1cccnc1 | 63.1 | 5010 | 12.6 | 80 |
| CCCn1ccc2cc3c(cc21)CCN3C(=O)Nc1cccnc1 | 12.6 | 3160 | 7.94 | 250 |
| Cn1ccc2c3c(ccc21)CCN3C(=O)Nc1cccnc1 | 200 | – | – | – |
| Cn1ccc2cc3c(cc21)CCN3C(=O)Nc1cccnc1 | 5.01 | 501 | 3.16 | 100 |
| Cn1ccc2c3c(ccc21)N(C(=O)Nc1cccnc1)CC3 | 25.1 | 2000 | 15.8 | – |
| CC(C)n1ccc2cc3c(cc21)CCN3C(=O)Nc1cccnc1 | 10 | 3980 | 6.31 | 400 |
| O=C(Nc1cccnc1)N1CCc2cc3sccc3cc21 | 7.94 | 251 | 10 | 30 |
| Cc1cc2cc3c(cc2n1C)CCN3C(=O)Nc1cccnc1 | 39.8 | 3160 | 20 | 80 |
| Cn1ccc2ccc3c(c21)CCN3C(=O)Nc1cccnc1 | 63.1 | 3160 | – | 50 |
| Cc1coc2cc3c(cc12)CCN3C(=O)Nc1cccnc1 | 2.51 | 398 | 1.26 | 160 |
| CCn1ccc2cc3c(cc21)CCN3C(=O)Nc1cccnc1 | 7.94 | 1260 | 10 | 160 |
